Assay results taken from ChEMBL document CHEMBL1649179, “Pharmacokinetics of LB80331 and LB80317 following oral administration of LB80380, a new antiviral agent for chronic hepatitis B (CHB), in healthy adult subjects, CHB patients, and mice” (Antimicrob Agents Chemother, 2009).

Assays:
Liver [1] = assay: AUC (0 to infinity) in CD-1 mouse liver assessed as di- and triphosphates of (1-((2-amino-6-hydroxy-9H-purin-9-yl)methyl)cyclopropoxy)me at 30 mg/kg, po administered as single dose by LC-MS analysis; format: ADME, organism-based; design: time infinity, dose 30 mg/kg, route oral; details: in vivo
Method in brief: (§1)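 Male CD-1 mice given a single oral dose in 100% PEG 400. Samples extracted with perchloric acid and neutralized with ammonium bicarbonate. One aliquot assayed for the free analyte; the other treated with calf intestinal phosphatase to give the total including di-/triphosphates. Analysis by LC-MS/MS.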

Liver [2] = assay: AUC (0 to infinity) in CD-1 mouse liver assessed as (1-((2-amino-6-hydroxy-9H-purin-9-yl)methyl)cyclopropoxy)me at 30 mg/kg, po administered as single dose by LC-MS analysis; format: ADME, organism-based; design: time infinity, dose 30 mg/kg, route oral; details: in vivo; method in brief: as §1
Homo sapiens [3] = assay: Cmax in chronic hepatitis B virus infected patient assessed as (1-((2-amino-6-hydroxy-9H-purin-9-yl)methyl)cyclopropoxy)me at 240 mg, po qd for 4 weeks by LC-MS analysis; format: ADME, organism-based; design: dose 240 mg, route oral; details: in vivo, 672 h
Method in brief: (§2)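 CHB patients (HBsAg/HBeAg positive), six per cohort, oral once daily for 4 weeks. Plasma sampled at steady state (weeks 2–4), predose and at 0.5, 1, 2, 3, 4, 6, 8 and 24 h postdose. Analysis by validated LC-MS/MS after protein-precipitation extraction with a stable-isotope internal standard; LLOQ 10 ng/ml for LB80317. Noncompartmental analysis gives Cmax, AUC0-24 and terminal t1/2.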

Homo sapiens [4] = assay: AUC (0 to 24 hrs) in chronic hepatitis B virus infected patient assessed as (1-((2-amino-6-hydroxy-9H-purin-9-yl)methyl)cyclopropoxy)me at 60 mg, po qd for 4 weeks by LC-MS analysis; format: ADME, organism-based, Plasma; design: time < 24 hr, dose 60 mg, route oral; details: in vivo; method in brief: as §2
Homo sapiens [5] = assay: Half life in chronic hepatitis B virus infected patient assessed as (1-((2-amino-6-hydroxy-9H-purin-9-yl)methyl)cyclopropoxy)me at 120 mg, po qd for 4 weeks by LC-MS analysis; format: ADME, organism-based; details: in vivo, 672 h; method in brief: as §2
Homo sapiens [6] = assay: Cmax in chronic hepatitis B virus infected patient assessed as (1-((2-amino-6-hydroxy-9H-purin-9-yl)methyl)cyclopropoxy)me at 60 mg, po qd for 4 weeks by LC-MS analysis; format: ADME, organism-based; design: dose 60 mg, route oral; details: in vivo, 672 h; method in brief: as §2
Homo sapiens [7] = assay: Tmax in chronic hepatitis B virus infected patient assessed as (1-((2-amino-6-hydroxy-9H-purin-9-yl)methyl)cyclopropoxy)me at 120 mg, po qd for 4 weeks by LC-MS analysis; format: ADME, organism-based; details: in vivo, 672 h
Method in brief: (§3)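 Daily oral LB80380 was given to CHB patients over 4 weeks. Blood was drawn on day 1 and at steady state (weeks 2–4), predose and 0.5–24 h postdose. Plasma LB80331 (LLOQ 5 ng/ml) and LB80317 (LLOQ 10 ng/ml) were measured by LC-MS/MS after protein-precipitation extraction. Tmax was taken by noncompartmental analysis.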

Homo sapiens [8] = assay: Half life in chronic hepatitis B virus infected patient assessed as (1-((2-amino-6-hydroxy-9H-purin-9-yl)methyl)cyclopropoxy)me at 240 mg, po qd for 4 weeks by LC-MS analysis; format: ADME, organism-based; details: in vivo, 672 h; method in brief: as §2
Liver [9] = assay: AUC (0 to 36 hrs) in CD-1 mouse liver assessed as di- and triphosphates of (1-((2-amino-6-hydroxy-9H-purin-9-yl)methyl)cyclopropoxy)me at 30 mg/kg, po administered as single dose by LC-MS analysis; format: ADME, organism-based; design: time < 36 hr, dose 30 mg/kg, route oral; details: in vivo; method in brief: as §1
Homo sapiens [10] = assay: Cmax in chronic hepatitis B virus infected patient assessed as (1-((2-amino-6-hydroxy-9H-purin-9-yl)methyl)cyclopropoxy)me at 120 mg, po qd for 4 weeks by LC-MS analysis; format: ADME, organism-based; design: dose 120 mg, route oral; details: in vivo, 672 h; method in brief: as §2
Plasma [11] = assay: AUC (0 to 36 hrs) in CD-1 mouse plasma assessed as (1-((2-amino-6-hydroxy-9H-purin-9-yl)methyl)cyclopropoxy)me at 30 mg/kg, po administered as single dose by LC-MS analysis; format: ADME, organism-based; design: time < 36 hr, dose 30 mg/kg, route oral; details: in vivo; method in brief: as §1
Homo sapiens [12] = assay: AUC (0 to 24 hrs) in chronic hepatitis B virus infected patient assessed as (1-((2-amino-6-hydroxy-9H-purin-9-yl)methyl)cyclopropoxy)me at 240 mg, po qd for 4 weeks by LC-MS analysis; format: ADME, organism-based, Plasma; design: time < 24 hr, dose 240 mg, route oral; details: in vivo; method in brief: as §2
Liver [13] = assay: Half life in CD-1 mouse liver assessed as di- and triphosphates of (1-((2-amino-6-hydroxy-9H-purin-9-yl)methyl)cyclopropoxy)me at 30 mg/kg, po administered as single dose by LC-MS analysis; format: ADME, organism-based; design: dose 30 mg/kg, route oral; details: in vivo; method in brief: as §1
Plasma [14] = assay: AUC (0 to infinity) in CD-1 mouse plasma assessed as (1-((2-amino-6-hydroxy-9H-purin-9-yl)methyl)cyclopropoxy)me at 30 mg/kg, po administered as single dose by LC-MS analysis; format: ADME, organism-based; design: time infinity, dose 30 mg/kg, route oral; details: in vivo; method in brief: as §1
Liver [15] = assay: Half life in CD-1 mouse liver assessed as (1-((2-amino-6-hydroxy-9H-purin-9-yl)methyl)cyclopropoxy)me at 30 mg/kg, po administered as single dose by LC-MS analysis; format: ADME, organism-based; design: dose 30 mg/kg, route oral; details: in vivo; method in brief: as §1
Homo sapiens [16] = assay: AUC (0 to 24 hrs) in chronic hepatitis B virus infected patient assessed as (1-((2-amino-6-hydroxy-9H-purin-9-yl)methyl)cyclopropoxy)me at 120 mg, po qd for 4 weeks by LC-MS analysis; format: ADME, organism-based, Plasma; design: dose 120 mg, time < 24 hr, route oral; details: in vivo; method in brief: as §2
Plasma [17] = assay: Half life in CD-1 mouse plasma assessed as (1-((2-amino-6-hydroxy-9H-purin-9-yl)methyl)cyclopropoxy)me at 30 mg/kg, po administered as single dose by LC-MS analysis; format: ADME, organism-based; design: dose 30 mg/kg, route oral; details: in vivo; method in brief: as §1
Liver [18] = assay: Tmax in CD-1 mouse liver assessed as (1-((2-amino-6-hydroxy-9H-purin-9-yl)methyl)cyclopropoxy)me at 30 mg/kg, po administered as single dose by LC-MS analysis; format: ADME, organism-based; design: dose 30 mg/kg, route oral; details: in vivo
Method in brief: (§4)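 Male CD-1 mice received 30 mg/kg orally in 100% PEG 400. Plasma and snap-frozen liver were taken from 3 mice per time point at 1, 2, 4, 6, 10, 24 and 36 h. Samples were extracted with perchloric acid and neutralized with ammonium bicarbonate. Free LB80331/LB80317 was measured directly by LC-MS/MS; total, including di- and triphosphates, was measured after calf intestinal phosphatase treatment.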

Liver [19] = assay: AUC (0 to 36 hrs) in CD-1 mouse liver assessed as (1-((2-amino-6-hydroxy-9H-purin-9-yl)methyl)cyclopropoxy)me at 30 mg/kg, po administered as single dose by LC-MS analysis; format: ADME, organism-based; design: time < 36 hr, dose 30 mg/kg, route oral; details: in vivo; method in brief: as §1
Homo sapiens [20] = assay: Tmax in chronic hepatitis B virus infected patient assessed as (1-((2-amino-6-hydroxy-9H-purin-9-yl)methyl)cyclopropoxy)me at 60 mg, po qd for 4 weeks by LC-MS analysis; format: ADME, organism-based; details: in vivo, 672 h; method in brief: as §3
Homo sapiens [21] = assay: AUC (0 to 24 hrs) in chronic hepatitis B virus infected patient assessed as (1-((2-amino-6-hydroxy-9H-purin-9-yl)methyl)cyclopropoxy)me at 30 mg, po qd for 4 weeks by LC-MS analysis; format: ADME, organism-based, Plasma; design: time < 24 hr, dose 30 mg, route oral; details: in vivo; method in brief: as §2
Homo sapiens [22] = assay: Tmax in chronic hepatitis B virus infected patient assessed as (1-((2-amino-6-hydroxy-9H-purin-9-yl)methyl)cyclopropoxy)me at 30 mg, po qd for 4 weeks by LC-MS analysis; format: ADME, organism-based; details: in vivo, 672 h; method in brief: as §3
Homo sapiens [23] = assay: Tmax in chronic hepatitis B virus infected patient assessed as (1-((2-amino-6-hydroxy-9H-purin-9-yl)methyl)cyclopropoxy)me at 240 mg, po qd for 4 weeks by LC-MS analysis; format: ADME, organism-based; details: in vivo, 672 h; method in brief: as §3
Homo sapiens [24] = assay: Cmax in chronic hepatitis B virus infected patient assessed as (1-((2-amino-6-hydroxy-9H-purin-9-yl)methyl)cyclopropoxy)me at 30 mg, po qd for 4 weeks by LC-MS analysis; format: ADME, organism-based; design: dose 30 mg, route oral; details: in vivo, 672 h; method in brief: as §2
Plasma [25] = assay: Cmax in CD-1 mouse plasma assessed as (1-((2-amino-6-hydroxy-9H-purin-9-yl)methyl)cyclopropoxy)me at 30 mg/kg, po administered as single dose by LC-MS analysis; format: ADME, organism-based; design: dose 30 mg/kg, route oral; details: in vivo; method in brief: as §1
Liver [26] = assay: Cmax in CD-1 mouse liver assessed as (1-((2-amino-6-hydroxy-9H-purin-9-yl)methyl)cyclopropoxy)me at 30 mg/kg, po administered as single dose by LC-MS analysis; format: ADME, organism-based; design: dose 30 mg/kg, route oral; details: in vivo; method in brief: as §1
Plasma [27] = assay: Tmax in CD-1 mouse plasma assessed as (1-((2-amino-6-hydroxy-9H-purin-9-yl)methyl)cyclopropoxy)me at 30 mg/kg, po administered as single dose by LC-MS analysis; format: ADME, organism-based; design: dose 30 mg/kg, route oral; details: in vivo; method in brief: as §4
Homo sapiens [28] = assay: Half life in chronic hepatitis B virus infected patient assessed as (1-((2-amino-6-hydroxy-9H-purin-9-yl)methyl)cyclopropoxy)me at 30 mg, po qd for 4 weeks by LC-MS analysis; format: ADME, organism-based; details: in vivo, 672 h; method in brief: as §2
Liver [29] = assay: Tmax in CD-1 mouse liver assessed as di- and triphosphates of (1-((2-amino-6-hydroxy-9H-purin-9-yl)methyl)cyclopropoxy)me at 30 mg/kg, po administered as single dose by LC-MS analysis; format: ADME, organism-based; design: dose 30 mg/kg, route oral; details: in vivo; method in brief: as §4
Liver [30] = assay: Cmax in CD-1 mouse liver assessed as di- and triphosphates of (1-((2-amino-6-hydroxy-9H-purin-9-yl)methyl)cyclopropoxy)me at 30 mg/kg, po administered as single dose by LC-MS analysis; format: ADME, organism-based; design: dose 30 mg/kg, route oral; details: in vivo; method in brief: as §1
Homo sapiens [31] = assay: Half life in chronic hepatitis B virus infected patient assessed as (1-((2-amino-6-hydroxy-9H-purin-9-yl)methyl)cyclopropoxy)me at 60 mg, po qd for 4 weeks by LC-MS analysis; format: ADME, organism-based; details: in vivo, 672 h; method in brief: as §2

AUC (Liver [1]): 2152 µM·h
AUC (Liver [2]): 3353 µM·h
Cmax (Homo sapiens [3]): 75 ng/mL
AUC (Homo sapiens [4]): 433 ng·h/mL
t1/2 (Homo sapiens [5]): 51 h
Cmax (Homo sapiens [6]): 21 ng/mL
Tmax (Homo sapiens [7]): 3 h
t1/2 (Homo sapiens [8]): 45 h
AUC (Liver [9]): 1883 µM·h
Cmax (Homo sapiens [10]): 49 ng/mL
AUC (Plasma [11]): 6 µM·h
AUC (Homo sapiens [12]): 1449 ng·h/mL
t1/2 (Liver [13]): 8.3 h
AUC (Plasma [14]): 6 µM·h
t1/2 (Liver [15]): 9.9 h
AUC (Homo sapiens [16]): 1017 ng·h/mL
t1/2 (Plasma [17]): 8.6 h
Tmax (Liver [18]): 1 h
AUC (Liver [19]): 3069 µM·h
Tmax (Homo sapiens [20]): 8 h
AUC (Homo sapiens [21]): 285 ng·h/mL
Tmax (Homo sapiens [22]): 6 h
Tmax (Homo sapiens [23]): 4.5 h
Cmax (Homo sapiens [24]): 12 ng/mL
Cmax (Plasma [25]): 0.6 µM
Cmax (Liver [26]): 243 µM
Tmax (Plasma [27]): 4 h
t1/2 (Homo sapiens [28]): 53 h
Tmax (Liver [29]): 1 h
Cmax (Liver [30]): 107 µM
t1/2 (Homo sapiens [31]): 62 h
Compound: Nc1nc(O)c2ncn(CC3(OCP(=O)(O)O)CC3)c2n1 [LB80317]
